Results published in ChEMBL document CHEMBL5055621, “Synthesis and Characterization of the Novel Rodent-Active and CNS-Penetrant P2X7 Receptor Antagonist Lu AF27139” (J Med Chem, 2021).

Columns and labels:
P2X purinoceptor 7 [1] = biological target: T1, P2X purinoceptor 7 (Homo sapiens, UniProt Q99572); experiment: Antagonist activity at human P2X7 receptor expressed in HEK293 cells assessed as inhibition of BzATP-induced calcium-flux measured after 60 mins by FLIPR analysis; format: cell-based
T1 sequence (Q99572 whole entry): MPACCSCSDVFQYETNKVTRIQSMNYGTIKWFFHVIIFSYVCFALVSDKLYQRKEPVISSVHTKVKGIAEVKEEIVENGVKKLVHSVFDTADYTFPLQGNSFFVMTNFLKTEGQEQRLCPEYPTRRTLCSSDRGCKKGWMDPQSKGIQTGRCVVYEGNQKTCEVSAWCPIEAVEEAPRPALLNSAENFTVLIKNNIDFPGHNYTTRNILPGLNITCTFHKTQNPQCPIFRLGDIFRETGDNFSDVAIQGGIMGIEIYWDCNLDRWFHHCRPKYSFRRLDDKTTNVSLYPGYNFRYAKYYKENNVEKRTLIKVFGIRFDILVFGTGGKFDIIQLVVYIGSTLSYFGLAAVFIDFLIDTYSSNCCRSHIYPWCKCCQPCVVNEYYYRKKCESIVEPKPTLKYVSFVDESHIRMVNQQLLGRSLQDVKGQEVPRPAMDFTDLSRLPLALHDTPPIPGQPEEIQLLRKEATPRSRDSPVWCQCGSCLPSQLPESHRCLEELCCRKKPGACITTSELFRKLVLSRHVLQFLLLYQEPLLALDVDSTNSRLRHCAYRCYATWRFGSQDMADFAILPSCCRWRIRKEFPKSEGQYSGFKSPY

P2X purinoceptor 7 [2] = biological target: T2, P2X purinoceptor 7 (Rattus norvegicus, UniProt Q64663); experiment: Antagonist activity at rat P2X7 receptor expressed in HEK293 cells assessed as inhibition of BzATP-induced calcium-flux measured after 60 mins by FLIPR analysis; format: cell-based
T2 sequence (Q64663 whole entry): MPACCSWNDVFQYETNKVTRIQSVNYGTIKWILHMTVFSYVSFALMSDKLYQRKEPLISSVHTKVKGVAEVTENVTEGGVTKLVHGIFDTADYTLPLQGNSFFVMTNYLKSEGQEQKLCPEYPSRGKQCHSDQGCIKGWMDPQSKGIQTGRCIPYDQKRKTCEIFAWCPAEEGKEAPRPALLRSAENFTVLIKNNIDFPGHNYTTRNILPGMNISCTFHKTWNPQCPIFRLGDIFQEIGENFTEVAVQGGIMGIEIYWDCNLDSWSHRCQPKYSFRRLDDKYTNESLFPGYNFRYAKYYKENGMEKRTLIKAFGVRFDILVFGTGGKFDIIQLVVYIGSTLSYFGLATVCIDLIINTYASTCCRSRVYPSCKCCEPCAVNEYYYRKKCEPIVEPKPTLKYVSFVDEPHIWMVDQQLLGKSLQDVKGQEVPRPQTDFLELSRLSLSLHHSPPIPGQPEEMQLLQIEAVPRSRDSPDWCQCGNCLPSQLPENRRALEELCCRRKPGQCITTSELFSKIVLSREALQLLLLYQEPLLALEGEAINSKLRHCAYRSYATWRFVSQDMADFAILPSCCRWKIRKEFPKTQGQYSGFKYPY
Method in brief: (§1)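 Stable rat or mouse P2X7 HEK293 cells in HBSS/20 mM HEPES/2.5 mM probenecid/0.05% BSA, pH 7.4, were loaded with Fluo-4 NW (37 °C 30 min, RT 30 min). After 30 min at RT, calcium fluorescence was read by FLIPR; n ≥ 3.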

P2X purinoceptor 7 [3] = biological target: T3, P2X purinoceptor 7 (Mus musculus, UniProt Q9Z1M0); experiment: Antagonist activity at mouse P2X7 receptor expressed in HEK293 cells assessed as inhibition of BzATP-induced calcium-flux measured after 60 mins by FLIPR analysis; format: cell-based; method in brief: as §1
T3 sequence (Q9Z1M0 whole entry): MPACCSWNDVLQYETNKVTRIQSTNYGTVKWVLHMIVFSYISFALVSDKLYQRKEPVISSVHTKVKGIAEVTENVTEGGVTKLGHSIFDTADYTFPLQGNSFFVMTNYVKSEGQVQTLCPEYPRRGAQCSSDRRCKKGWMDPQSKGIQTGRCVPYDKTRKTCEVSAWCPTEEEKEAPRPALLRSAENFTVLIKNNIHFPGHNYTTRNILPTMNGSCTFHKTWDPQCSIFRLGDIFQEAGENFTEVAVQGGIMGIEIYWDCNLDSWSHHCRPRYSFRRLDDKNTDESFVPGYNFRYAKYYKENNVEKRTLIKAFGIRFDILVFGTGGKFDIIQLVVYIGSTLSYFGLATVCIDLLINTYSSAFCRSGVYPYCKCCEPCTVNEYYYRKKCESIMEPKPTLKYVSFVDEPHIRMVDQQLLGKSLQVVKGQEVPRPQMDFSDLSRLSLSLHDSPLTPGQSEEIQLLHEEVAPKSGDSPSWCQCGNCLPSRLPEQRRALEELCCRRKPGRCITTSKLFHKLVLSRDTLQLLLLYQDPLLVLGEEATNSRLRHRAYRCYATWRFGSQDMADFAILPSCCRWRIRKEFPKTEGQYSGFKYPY

THP-1 = experiment: Antiinflammatory activity against human THP-1 cells assessed as reduction in LPS and BzATP-induced IL-1beta release measured after 50 mins by microplate reader; format: functional, cell-based; conditions: THP-1, 50 min
Method in brief: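 THP-1 cells were differentiated with IFN-γ 10 ng/mL for 48 h and primed with LPS (100 ng/mL final) for 3.5 h at 10k cells/well. Compound was added for 20 min, then BzATP (1 mM final) for 30 min at 37 °C. Supernatant IL-1β was read by human AlphaLISA.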

P2X purinoceptor 7 [4] = biological target: T1, P2X purinoceptor 7; experiment: Displacement of [3H]-A-804598 from human P2X7 receptor expressed in HEK293 cell membrane by in vitro binding assay; format: cell membranes
P2X purinoceptor 7 [5] = biological target: T2, P2X purinoceptor 7; experiment: Displacement of [3H]-A-804598 from rat P2X7 receptor expressed in HEK293 cell membrane by in vitro binding assay; format: cell membranes
P2X purinoceptor 7 [6] = biological target: T3, P2X purinoceptor 7; experiment: Displacement of [3H]-A-804598 from mouse P2X7 receptor expressed in HEK293 cell membrane by in vitro binding assay; format: cell membranes
[7] = Efflux ratio of permeability across basolateral to apical side over apical to basolateral side in MDCK2-MDR1 cells; format: ADME, cell-based, Canis lupus familiaris; conditions: dog, MDCK-MDR1
Method in brief: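 MDR1-MDCK monolayers; permeability measured in both A-to-B and B-to-A directions, in triplicate. Efflux ratio taken as B:A over A:B permeation.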

in vitro [8] = conditions: human, liver microsomes
in vitro [9] = conditions: rat, liver microsomes
[10] = Apparent permeability across apical to basolateral side in MDCK-MDR1 cells by LC-MS/MS analysis; conditions: dog

Row | IC50 (P2X purinoceptor 7 [1]) [nM] | IC50 (P2X purinoceptor 7 [2]) [nM] | IC50 (P2X purinoceptor 7 [3]) [nM] | IC50 (THP-1) [nM] | Ki (P2X purinoceptor 7 [4]) [nM] | Ki (P2X purinoceptor 7 [5]) [nM] | Ki (P2X purinoceptor 7 [6]) [nM] | efflux ratio [7] | CLint scaled at 1 h, 1 µM (in vitro [8]) [mL/min/kg] | CLint scaled at 1 h, 1 µM (in vitro [9]) [mL/min/kg] | Papp A:B [10] [×10⁻⁶ cm/s] | SMILES
1 | 57 | 71 | 300 | 140 | 7.4 | 16 | 48 | 0.77 | 75 | 417 | 40 | FC(F)(F)c1cccc(-c2nnnn2Cc2cccnc2)c1Cl
2 | 35 | 4.7 | 0.65 | – | – | 98 | – | 1.1 | 283 | 433 | 11 | O=C(NCC1(N2CCN(c3ccccc3)CC2)CCOCC1)c1cccnc1Sc1ccccc1
3 | 81 | – | 250 | – | 130 | – | – | – | – | – | 0.2 | COc1ccc(CC(=O)NC(N/C(=N/C#N)Nc2cccc3ncccc23)C(C)(C)C)cc1OC (stereo not given)
4 | 0.76 | 470 | 660 | – | – | – | – | – | – | – | 0.6 | COC[C@H](O)Cn1c(=O)cnn(-c2ccc(Cl)c(C(=O)NCC3(O)CCCCCC3)c2)c1=O [CE-224535]
5 | 2100 | 910 | 2900 | – | 68 | 200 | – | – | 16.7 | 767 | – | Clc1cccc(-c2nnnn2Cc2cccnc2)c1Cl
6 | 3.5 | 4.4 | 1700 | – | 15 | 130 | – | 17 | 20 | 43.3 | 0.7 | O=C(NCC12CC3CC(CC(C3)C1)C2)c1cc(CCCNCCCO)ccc1Cl [AZD9056]
7 | – | 5500 | > 10000 | – | – | 4800 | – | – | 7.83 | 53.3 | 18 | O=C(NCC1(O)CCC(F)(F)CC1)c1cc(-c2ncc(F)cn2)ccc1Cl
8 | 20 | 1900 | 2300 | – | 5.7 | 510 | – | 0.72 | 5 | 16.7 | 20 | CN1C(=O)CC[C@H]1C(=O)NCc1cccc(C(F)(F)F)c1Cl [GSK1482160]
9 | – | 95 | – | – | – | – | – | – | – | – | – | O=C(NC[C@@H](c1ccc(Cl)cc1)N1CCOCC1)c1sc(-c2ncccn2)nc1C(F)(F)F
10 | 5.5 | 260 | 320 | 27 | 5.6 | – | 100 | 0.83 | 26.7 | 85 | 25 | O=C(Cc1cccc(C(F)(F)F)c1Cl)NC1COc2ncccc21 (stereo not given)
11 | – | 6.1 | – | 15 | – | 3.9 | – | – | 23.3 | 71.7 | 9.3 | C[C@H](N/C(=N/C#N)Nc1cccc2ncccc12)c1ccccc1

Row | SMILES | IC50 (P2X purinoceptor 7 [1]) [nM] | IC50 (P2X purinoceptor 7 [2]) [nM] | IC50 (P2X purinoceptor 7 [3]) [nM] | IC50 (THP-1) [nM] | Ki (P2X purinoceptor 7 [4]) [nM] | Ki (P2X purinoceptor 7 [5]) [nM] | Ki (P2X purinoceptor 7 [6]) [nM] | efflux ratio [7] | CLint scaled at 1 h, 1 µM (in vitro [8]) [mL/min/kg] | CLint scaled at 1 h, 1 µM (in vitro [9]) [mL/min/kg] | Papp A:B [10] [×10⁻⁶ cm/s]
12 | O=C(NCC1CCCCCC1)c1cn(CCO)c2ccccc12 | 72 | 1500 | 240 | – | – | – | – | 0.7 | 883 | 533 | 5.9
13 | CN1CCc2c(cccc2C(=O)NCC2(N3CCN(c4ccccc4)CC3)CCCCC2)C1 | – | – | – | – | – | – | – | 1.1 | – | 200 | 0.25
